Here are results for 2 molecules from ChEMBL document CHEMBL2380256, “Discovery of novel Jak2-Stat pathway inhibitors with extended residence time on target” (Bioorg Med Chem Lett, 2013).

pIC50, pKi: −log10 of the molar value. Activity calls are given as the source filed them. No cut-off for these calls is given here.

Data set [1] in a line: Total plasma concentration in nude mouse allografted with mouse Ba/F3 cells expressing JAK2 TEL domain at 5 mg/kg, po qd measured at 6 hrs. Type of data set: ADME, organism-based, BaF3. The arrangement: dose 5 mg/kg, route oral. The essentials:
(§1)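 Female nude mice implanted intravenously with Ba/F3 TEL-JAK2 cells on day 0 and dosed orally on day 10. Total plasma drug concentration was measured at the stated times post-dose, averaged over n = 3 per dose and time point.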

A short description of data set [2]: Total plasma concentration in nude mouse allografted with mouse Ba/F3 cells expressing JAK2 TEL domain at 5 mg/kg, po qd measured at 2 hrs. The arrangement: dose 5 mg/kg, route oral. Type of data set: ADME, organism-based, BaF3. The essentials: as §1
The nature of data set [3]: Total plasma concentration in nude mouse allografted with mouse Ba/F3 cells expressing JAK2 TEL domain at 10 mg/kg, po qd measured at 2 hrs. The format is ADME, organism-based, BaF3. More on the design: dose 10 mg/kg, route oral. The essentials:
as §1

Data set [4] is described as follows: Total plasma concentration in nude mouse allografted with mouse Ba/F3 cells expressing JAK2 TEL domain at 10 mg/kg, po qd measured at 6 hrs. Type of data set: ADME, organism-based, BaF3. More on the design: dose 10 mg/kg, route oral. The essentials: as §1
Data set [5] can be described thus: Fraction unbound in nude mouse plasma allografted with mouse Ba/F3 cells expressing JAK2 TEL domain at 5 to 10 mg/kg, po qd after 6 hrs. The format is ADME, organism-based, BaF3. More on the design: dose 5-10 mg/kg, route oral.
For data set [6], the system named is Mus musculus. As to the kind of experiment: In vivo inhibition of JAK2 TEL domain (unknown origin) transfected in mouse Ba/F3 cells allografted in nude mouse assessed as inhibition of STAT5 phosphorylation at 5 mg/kg, po qd after 6 hrs. The arrangement: dose 5 mg/kg. As to conditions: BaF3. The format is functional, organism-based. The essentials:
(§2)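 Female nude mice implanted intravenously with Ba/F3 TEL-JAK2 cells on day 0 and given a single oral dose on day 10. pStat5 was measured at the stated times post-dose. % inhibition was scaled between vehicle and a control inhibitor as maximum and minimum, with n = 3 per dose and time point, reported as mean ±SD.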

The test system of data set [7] is Mus musculus. The data set can be described thus: In vivo inhibition of JAK2 TEL domain (unknown origin) transfected in mouse Ba/F3 cells allografted in nude mouse assessed as inhibition of STAT5 phosphorylation at 10 mg/kg, po qd after 6 hrs relative to vehicle-treated control. The format is functional. To be noted: BaF3, 6 h. In outline: as §2
In a further data set the test system is Hepatocyte. As to the kind of experiment: Metabolic stability in human hepatocytes measured per 10^6 cells. The format is ADME, cell-based.
A short description of data set [8]: Volume of distribution at steady state in beagle dog at 5 mg/kg, po and 2.5 mg/kg, iv. Type of data set: ADME, organism-based, Canis lupus familiaris. To be noted: in vivo, read-out: Vdss. In outline:
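Male Beagle dogs. Oral 5 mg/kg in 0.1% HPMC; intravenous 2.5 mg/kg in HP-β-CD.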

The nature of data set [9]: Volume of distribution at steady state in CD1 mouse at 10 mg/kg, po and 3 mg/kg, iv. Type of data set: ADME, organism-based. As to conditions: in vivo, read-out: Vdss. In outline: (§3)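 Single-dose PK: female CD-1 mice and male Han Wistar rats, 10 mg/kg po in 0.1% HPMC and 3 mg/kg iv in DMA/PEG/saline 40/40/20.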
A short description of data set [10]: Volume of distribution at steady state in Han Wistar rat at 10 mg/kg, po and 3 mg/kg, iv. The format is ADME, organism-based. As to conditions: in vivo, read-out: Vdss.
Data set [11] is described as follows: Clearance in beagle dog at 5 mg/kg, po and […] mg/kg, iv. As to conditions: in vivo, 2.5 mg/kg. The format is ADME, organism-based, Canis lupus familiaris.
Data set [12] is described as follows: Clearance in CD1 mouse at 10 mg/kg, po and 3 mg/kg, iv. Type of data set: ADME, organism-based. To be noted: in vivo. The essentials:
as §3

Data set [13] is described as follows: Clearance in Han Wistar rat at 10 mg/kg, po and 3 mg/kg, iv. Type of data set: ADME, organism-based. As to conditions: in vivo. The essentials: as §3
Data set [14] is described as follows: AUC in beagle dog at 5 mg/kg, po and […] mg/kg, iv. The format is ADME, organism-based, Canis lupus familiaris. As to conditions: plasma.
The nature of data set [15]: AUC in CD1 mouse at 10 mg/kg, po and 3 mg/kg, iv. Type of data set: ADME, organism-based. As to conditions: plasma. The essentials: as §3
Data set [16] can be described thus: AUC in Han Wistar rat at 10 mg/kg, po and 3 mg/kg, iv. Type of data set: ADME, organism-based. To be noted: plasma. The essentials:
as §3

The nature of data set [17]: Oral bioavailability in beagle dog at 5 mg/kg. The format is ADME, organism-based, Canis lupus familiaris. As to conditions: in vivo. The essentials:
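Male Beagle dogs received 5 mg/kg po (0.1% HPMC) and 2.5 mg/kg iv (HP-β-CD). %F = (AUCpo × DoseIV)/(AUCIV × Dosepo) × 100.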

Data set [18] in a line: Oral bioavailability in CD1 mouse at 10 mg/kg. Type of data set: ADME, organism-based. As to conditions: in vivo. In outline: (§4)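 Oral bioavailability in female CD-1 mice and male Han Wistar rats: 10 mg/kg po (0.1% HPMC) versus 3 mg/kg iv (DMA/PEG/saline 40/40/20). %F = (AUCpo × DoseIV)/(AUCIV × Dosepo) × 100.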
A short description of data set [19]: Oral bioavailability in Han Wistar rat at 10 mg/kg. Type of data set: ADME, organism-based. To be noted: in vivo. In outline:
as §4

Data set [20] in a line: Growth inhibition of human UKE1 cells harboring JAK2 V617F mutant after 2 days by [3H]-thymidine incorporation assay. Type of data set: functional.
The subject of another data set is SET-2. The data set can be described thus: Growth inhibition of human SET2 harboring JAK2 V617F mutant after 24 hrs by Alamar Blue assay. Type of data set: functional. As to conditions: SET-2, 24 h.
Data set [21] deals with T1, Tyrosine-protein kinase JAK2 (Homo sapiens, UniProt O60674). As to the kind of experiment: Competitive inhibition of JAK2 (unknown origin).
T1 sequence (O60674 whole entry, the tested form may be a part): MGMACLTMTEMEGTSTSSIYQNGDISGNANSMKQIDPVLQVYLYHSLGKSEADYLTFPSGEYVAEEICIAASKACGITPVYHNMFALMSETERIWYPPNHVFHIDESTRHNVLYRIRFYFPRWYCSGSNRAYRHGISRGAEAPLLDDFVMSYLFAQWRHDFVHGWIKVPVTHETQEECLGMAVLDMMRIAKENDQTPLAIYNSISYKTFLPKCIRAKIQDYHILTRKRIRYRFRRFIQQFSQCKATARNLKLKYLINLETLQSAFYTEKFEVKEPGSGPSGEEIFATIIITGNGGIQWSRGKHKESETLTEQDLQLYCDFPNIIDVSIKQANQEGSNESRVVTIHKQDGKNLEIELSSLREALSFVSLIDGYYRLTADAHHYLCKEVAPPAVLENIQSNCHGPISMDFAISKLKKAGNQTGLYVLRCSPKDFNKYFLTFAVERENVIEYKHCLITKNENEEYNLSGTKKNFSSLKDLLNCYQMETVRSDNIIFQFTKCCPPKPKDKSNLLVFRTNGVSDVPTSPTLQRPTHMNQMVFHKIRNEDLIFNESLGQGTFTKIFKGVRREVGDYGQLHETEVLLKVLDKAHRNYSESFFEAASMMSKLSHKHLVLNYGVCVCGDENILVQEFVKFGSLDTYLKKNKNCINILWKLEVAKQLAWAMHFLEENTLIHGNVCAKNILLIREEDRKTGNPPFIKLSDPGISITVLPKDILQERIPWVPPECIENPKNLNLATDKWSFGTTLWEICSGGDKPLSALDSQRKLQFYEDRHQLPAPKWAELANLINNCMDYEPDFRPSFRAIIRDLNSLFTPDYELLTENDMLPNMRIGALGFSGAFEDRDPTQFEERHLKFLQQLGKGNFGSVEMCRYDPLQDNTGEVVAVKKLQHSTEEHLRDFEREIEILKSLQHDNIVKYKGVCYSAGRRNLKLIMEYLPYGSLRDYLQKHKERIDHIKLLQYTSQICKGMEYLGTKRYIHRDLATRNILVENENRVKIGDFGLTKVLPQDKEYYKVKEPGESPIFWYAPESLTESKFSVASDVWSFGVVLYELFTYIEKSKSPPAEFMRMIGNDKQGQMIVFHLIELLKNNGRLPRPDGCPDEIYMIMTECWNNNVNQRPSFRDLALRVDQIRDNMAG
A short description of data set [22]: Growth inhibition of mouse BA/F3 cells transfected with JAK3 TEL domain after 24 hrs by Alamar Blue assay. The format is functional, cell-based. As to conditions: BaF3, 24 h, read-out: GI50.
Data set [23] in a line: Growth inhibition of mouse BA/F3 cells transfected with JAK2 TEL domain after 24 hrs by Alamar Blue assay. Type of data set: functional. To be noted: BaF3, 24 h.
The target of data set [24] is T2, Tyrosine-protein kinase JAK3 (Homo sapiens, UniProt P52333).
T2 sequence (P52333 whole entry): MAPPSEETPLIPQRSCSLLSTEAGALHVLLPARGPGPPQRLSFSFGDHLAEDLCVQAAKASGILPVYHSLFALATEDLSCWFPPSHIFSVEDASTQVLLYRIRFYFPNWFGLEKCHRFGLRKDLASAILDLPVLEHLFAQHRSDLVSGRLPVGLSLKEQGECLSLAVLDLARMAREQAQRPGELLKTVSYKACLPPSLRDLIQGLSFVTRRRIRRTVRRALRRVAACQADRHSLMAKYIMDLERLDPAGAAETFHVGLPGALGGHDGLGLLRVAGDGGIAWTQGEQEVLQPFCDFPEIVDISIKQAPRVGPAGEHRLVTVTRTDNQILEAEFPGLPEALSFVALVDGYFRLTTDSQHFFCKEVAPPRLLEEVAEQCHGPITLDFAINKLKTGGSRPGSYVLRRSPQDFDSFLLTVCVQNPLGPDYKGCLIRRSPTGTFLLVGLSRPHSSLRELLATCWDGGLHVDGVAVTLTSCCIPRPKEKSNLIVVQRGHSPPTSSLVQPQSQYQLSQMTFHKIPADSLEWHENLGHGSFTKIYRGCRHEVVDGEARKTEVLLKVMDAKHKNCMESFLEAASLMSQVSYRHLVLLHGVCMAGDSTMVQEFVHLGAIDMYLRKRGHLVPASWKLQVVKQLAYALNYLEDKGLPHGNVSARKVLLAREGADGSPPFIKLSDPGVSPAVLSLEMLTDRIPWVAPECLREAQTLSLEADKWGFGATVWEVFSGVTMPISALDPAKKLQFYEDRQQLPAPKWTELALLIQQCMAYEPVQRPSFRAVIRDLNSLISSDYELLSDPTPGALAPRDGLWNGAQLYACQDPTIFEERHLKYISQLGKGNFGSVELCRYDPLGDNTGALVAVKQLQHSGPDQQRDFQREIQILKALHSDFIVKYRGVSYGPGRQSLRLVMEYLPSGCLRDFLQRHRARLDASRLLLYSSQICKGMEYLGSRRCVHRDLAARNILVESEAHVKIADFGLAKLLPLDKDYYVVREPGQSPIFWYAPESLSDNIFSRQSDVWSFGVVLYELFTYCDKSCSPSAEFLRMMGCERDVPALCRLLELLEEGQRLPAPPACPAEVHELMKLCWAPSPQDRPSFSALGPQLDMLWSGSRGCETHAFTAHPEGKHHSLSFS
As to the kind of experiment: Inhibition of JAK3 (unknown origin) using biotinylated poly-EY peptide as substrate after 60 mins by HTRF assay.

Data set [25] addresses T1, Tyrosine-protein kinase JAK2. The data set can be described thus: Inhibition of JAK2 (unknown origin) using biotinylated TYK2 peptide as substrate after 60 mins.
The species named for another data set is Homo sapiens. As to the kind of experiment: Free drug level in human. The format is ADME, organism-based. To be noted: in vivo.
A short description of data set [26]: Total plasma concentration in nude mouse allografted with mouse Ba/F3 cells expressing JAK2 TEL domain administered as po qd measured at 6 hrs. The format is ADME, organism-based, BaF3. The essentials: as §1
A short description of data set [27]: Total plasma concentration in nude mouse allografted with mouse Ba/F3 cells expressing JAK2 TEL domain administered as po qd measured at 2 hrs. The format is ADME, organism-based, BaF3. The essentials: as §1
Data set [28] in a line: Intrinsic clearance in rat liver microsomes. To be noted: read-out: CLH. Type of data set: ADME, Microsome.
Data set [29] has as its system Mus musculus. The data set can be described thus: In vivo inhibition of JAK2 TEL domain (unknown origin) transfected in mouse Ba/F3 cells allografted in nude mouse assessed as inhibition of STAT5 phosphorylation at 10 mg/kg, po qd at 2 hrs relative to vehicle-treated control. Type of data set: functional. As to conditions: BaF3, 2 h. The essentials:
as §2

The species named for data set [30] is Mus musculus. To be noted: BaF3, 10 mg/kg.

As for `Cc1cc(Nc2nc(O[C@@H](C)c3ncc(F)cn3)c(F)c(N3CCOCC3)n2)n[nH]1`, the concentration at 6 h in [1] turned out to be 180 ng/mL; in data set [4], 246 ng/mL. Further, the concentration at 2 h in data set [2] came out at 325 ng/mL; in data set [3] it was 551 ng/mL. This molecule registered a fraction unbound at 6 h in data set [5] of 0.16. The inhibition result in the data set on Mus musculus [6] is “Active”. Moreover, in the data set on Mus musculus [7], the inhibition in vivo at 10 mg/kg is above 80%. The same molecule had a Stability in the data set with Hepatocyte below 2 µL/min/1e6 cells. The Vd in data set [8] worked out at 2.4 L/kg; in [9] it was 1.4 L/kg; in data set [10] it was 1.6 L/kg. Also, the clearance is 13 mL/min/kg in [11], 17 mL/min/kg in data set [12] and 11 mL/min/kg in data set [13]. For the same molecule, the AUC in data set [14] amounted to 8.5 µM·h; in [15], 14.7 µM·h; in data set [16], 27.5 µM·h. The figures for the bioavailability in data set [17], in data set [18] and in [19] were 56%, 64% and 74%, respectively. Also, the 50% growth inhibitory concentration (GI50) in [20] is 50 nM; in the data set on SET-2, 78 nM; in data set [22], 690 nM; in data set [23], 6 nM. For the same molecule, the pKi in data set [21] was 9.14. Further, the negative logarithm of the IC50 (pIC50) was 7.70 in data set [24] and above 8.52 in data set [25].

Consider `Cc1cnc(Nc2nc(N[C@@H](C)c3ncc(F)cn3)c(F)c(N3CCOCC3)n2)s1`, for which, in the data set filed under Homo sapiens, the “Drug uptake(free)” value was 3%. The molecule further returned a concentration at 6 h in data set [26] of 185 ng/mL. Besides, the concentration at 2 h in [27] stood at 463 ng/mL. Moreover, in [28], the microsomal CLint was 82 µL/min/mg. For the same molecule, the inhibition in vivo at 10 mg/kg in the data set with Mus musculus [29] stood at 50%. Moreover, the GI50 in [22] stood at 2700 nM; in data set [23], 30 nM. The pIC50 was 4.79 in data set [24] and 7.70 in [25]. For the same molecule, the inhibition result in the data set filed under Mus musculus [30] is “inactive”.
